Assay results as given in ChEMBL document CHEMBL4513216, “Probing the Open Global Health Chemical Diversity Library for Multistage-Active Starting Points for Next-Generation Antimalarials” (ACS Infect Dis, 2020).

Experiment: Toxicity liver stage against HepG2, at 10uM
Format: cell-based
Set-up: test concentration 10 uM, cell line HepG2-A16-CD81EGFP
Conditions: human, HepG2-A16-CD81EGFP cells; read-out: INHIBITION
How it was run: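 Uninfected HepG2-A16-CD81EGFP cells, 3 × 10^3 per well, 1536-well, plated on prespotted compound at 10 μM final, parasite-free screening media added to match infected plates; puromycin 10 μM positive, DMSO 0.5% negative; run in parallel with 48 h PbLuc assay at 37 °C, 5% CO2; viability by CellTiter-Glo luminescence, normalized to controls.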

SMILES	cytotoxicity at 10 µM [%]
CC(NCC(N)=O)c1c(F)cccc1Cl (stereo not given)	-0.725
CCCOCC1CCN(C(=O)Cn2cccc(OC)c2=O)C1 (stereo not given)	5.88
CCc1cc(C(=O)N2CC[C@@H](c3ccc4ccccc4c3)[C@H](O)C2)[nH]n1	3.46
CC(C)c1noc(-c2ccnc(-n3cnc(C(=O)O)c3)c2)n1	0.715
CCNC(=O)NCC1(CN2CCOCC2)CCCCC1	6.73
Cc1nc(C)n(CC2CCCCN2CC(=O)Nc2nnc(C)s2)n1 (stereo not given)	-10.6
C[C@@H]1CN(C(=O)C2CCS(=O)(=O)CC2)CC[C@@]1(O)C1CCOCC1	-9.34
CN(CC(F)(F)F)C(=O)CNC(=O)Cc1cccc(O)c1	5.37
O=c1c2cccc(C(F)(F)F)c2ncn1CCN1CCNCC1	-3.21
O=C1OC2(CCN(CC3CCCO3)CC2)CN1CCc1ccccc1 (stereo not given)	-6.21
O=C(c1csc(C2CC2)n1)N1CCCC1Cn1cccn1 (stereo not given)	-5.53
CC(C)Nc1nc(-c2ccccc2)nc2c1CCN(C(=O)CC#N)CC2	-104
OCCN1CCc2[nH]nc(C(c3ccccc3)c3ccccc3)c2C1	-2.98
Cc1ccccc1Cn1nnc2cc3c(cc2c1=O)OCCO3	1.11
CNC(=O)CC1CCN(Cc2nc(-c3ccc(SC)cc3)oc2C)CC1	-8.97
CN1CCC(C2CCN(Cc3cccc(-n4cccn4)c3)CC2)C1 (stereo not given)	-6.15
Cc1cc(C(=O)Nc2ccnc(OC3CCOC3)c2)c(C)o1 (stereo not given)	6.66
COc1ccc(CN2C[C@@H](OCc3ccccn3)[C@H]3COC[C@H]32)cc1	3.63
Cc1csc(C(=O)N2CCC(O)(CN3CCc4ccccc4C3)C2)c1 (stereo not given)	-1.22
CCCC(=O)Nc1ccc(CC(=O)N(CC)CC2CCCCO2)cc1 (stereo not given)	-9.24
c1cncc(-c2ncnc3c2CCN(Cc2cccs2)CC3)c1	19.9
O=C(NCC1CC1)C1CN(c2ncccn2)Cc2ccnn2C1 (stereo not given)	0.705
CCc1ccsc1C(=O)N1CCN(C(=O)CC(F)(F)F)CC1	-9.88
c1c(CN2CCOCC2)nc2n1CCN(CC1CC1)C2	2.73
CN(C)CCOCC1CN(C(=O)N2CCCC2)Cc2ccnn2C1 (stereo not given)	4.55
COc1cc(CCO)c(OC)c2c1OCO2	-5.6
COCC(O)CN1CCC(=O)N(CC=C(C)C)Cc2ccccc21 (stereo not given)	1.87
CCc1nc(C2CCCN2CCc2ccccn2)no1 (stereo not given)	-7.03

SMILES	cytotoxicity at 10 µM [%]
CN(C)C(=O)[C@H]1C[C@H]2CN(c3ncccn3)C[C@@H]1O2	6.1
CCOC(=O)C1CCN(Cc2csc(C(C)(C)C)n2)CC1	-4.46
O=C([C@@H]1C[C@@H]2CCN(Cc3ccc4c(c3)OCO4)C[C@@H]2O1)N1CCCC1	-2.46
CCn1cc2c(n1)C(COC)CN(c1ccc(C)nn1)C2 (stereo not given)	11.6
CC(C)NC(=O)c1nn(C)c(NC(=O)Cc2ccccc2)c1F	-1.73
Cc1ccc2c(c1)c(CNC(C)Cn1nc(C)cc1C)nn2C (stereo not given)	-10.5
Cc1ccc(S(=O)(=O)NCc2cccc(C(=O)N3CCCC3)c2)cc1F	-14.5
Cc1nc(C)n(C2CCCN(C(=O)COc3ccccc3)C2)n1 (stereo not given)	-2.51
O=C(c1ccccc1F)N1CCCC1Cn1c(=O)oc2ccccc21 (stereo not given)	4.49
CN(C(=O)c1ccc(C2CCCO2)s1)C1CCS(=O)(=O)CC1 (stereo not given)	1.72
Cc1cc(C)c(S(N)(=O)=O)cc1C(=O)NCCN1CCCCC1	-5.52
CC(C)N1CCC(N2CCN(C3CCC3)CC2CCO)CC1 (stereo not given)	-12.5
Cc1cs/c(=N/C(=O)c2csc(NCC(C)C)n2)[nH]1	22.9
CCC(O)C1CCN(C(=O)Nc2nc(-c3ccccc3)ns2)CC1 (stereo not given)	-130
Cn1c(SCC(=O)NC(C)(C#N)C2CC2)nc2ccccc21 (stereo not given)	-2.15
CC(C)N1CCO[C@@H]2CN(C(=O)Cc3cccs3)CC[C@@H]2C1	-120
CCCSCC(=O)N1C[C@H]2CC[C@@H](C1)N(Cc1ccccn1)C2=O	3.32
CN(C)[C@@H]1CN(C(=O)Cc2ccc(F)cc2)[C@@H]2CCCO[C@H]12	3.88
CNc1ncc(C(=O)N2CCCC(Cc3ccccc3OC)C2)s1 (stereo not given)	-0.094
Cc1nc(NC(=O)OC(C)(C)C)sc1C#N	-10
CCC(Nc1ccc(Oc2cccc(C#N)c2)cc1)C(N)=O (stereo not given)	35.2
COc1cccc(CC(C)NC(=O)NC(C)C)c1 (stereo not given)	4.72
CCCn1nc(C(=O)N(C)Cc2cnn(C)c2)ccc1=O	-143
CCOCc1ncn2c1CN(S(=O)(=O)c1ccc(F)cc1)CC2	1.29
Cn1nccc1C(=O)N1Cc2ccccc2OC2(CCOCC2)C1	-24.7
CCN1CCCC1CNC(=O)c1cc(COc2cccc(F)c2)[nH]n1 (stereo not given)	-5.96
Cc1cnn(CC(C)NCc2ccc(OCc3nccn3C)cc2)c1 (stereo not given)	-10.7
